According to ChEMBL document CHEMBL4368930, “Synthesis and anti-HSV activity of tricyclic penciclovir and hydroxybutylguanine derivatives” (Bioorg Med Chem, 2019):

Tests used:
[1] = Cytostatic activity against human DND41 cells; assay type: ADME, cell-based
CAPAN-1 = experiment: Cytostatic activity against human Capan1 cells; assay type: ADME, cell-based
[2] = Cytostatic activity against human HAP1 cells; assay type: ADME, cell-based
Z-138 = experiment: Cytostatic activity against human Z138 cells; assay type: ADME, cell-based
HL-60 = experiment: Cytostatic activity against human HL60 cells; assay type: ADME, cell-based
K562 = experiment: Cytostatic activity against human K562 cells; assay type: ADME, cell-based
TERT-RPE1 = experiment: Cytostatic activity against human hTERT-RPE1 cells; assay type: ADME, cell-based; conditions: RPE-1
Procedure, shortened: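 Cell proliferation was measured against the number of cells in untreated controls.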

NCI-H460 = experiment: Cytostatic activity against human NCI-H460 cells; assay type: ADME, cell-based
[3] = Cytotoxicity against HEL cells assessed as effect on cell morphology at 0.32 to 200 uM by microscopic analysis; assay type: cell-based; conditions: human
Human alphaherpesvirus 2 = experiment: Antiviral activity against herpes simplex virus 2 G infected in HEL cells assessed as reduction in virus-induced cytopathogenicity by microscopic analysis; assay type: functional, organism-based; conditions: Human alphaherpesvirus 2, G
Procedure, shortened: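 Confluent cell monolayers were inoculated with 100 CCID50 of virus or 20 PFU. After a 1–2 h adsorption, residual virus was removed and cultures were incubated with the test compounds at 200, 40, 8, 1.6 and 0.32 μM. Cytopathicity was scored once it was complete in untreated infected controls.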

Human alphaherpesvirus 1 [4] = experiment: Antiviral activity against thymidine kinase deficient and aciclovir resistant herpes simplex virus 1 KOS infected in HEL cells assessed as reduction in virus-induced cytopathogenicity by microscopic analysis; assay type: functional, organism-based; conditions: Human alphaherpesvirus 1, strain KOS
Human alphaherpesvirus 1 [5] = experiment: Antiviral activity against herpes simplex virus 1 KOS infected in HEL cells assessed as reduction in virus-induced cytopathogenicity by microscopic analysis; assay type: functional, organism-based; conditions: Human alphaherpesvirus 1, strain KOS
Human alphaherpesvirus 3 [6] = experiment: Antiviral activity against Varicella-zoster virus Oka harboring thymidine kinase infected in HEL cells assessed as reduction in virus plaque formation; assay type: functional, organism-based; conditions: Human alphaherpesvirus 3, Oka
Human betaherpesvirus 5 [7] = experiment: Antiviral activity against Human cytomegalovirus Davis assessed as reduction in virus-induced cytopathogenicity by microscopic analysis; assay type: functional, organism-based; conditions: Human betaherpesvirus 5, Davis
Human betaherpesvirus 5 [8] = experiment: Antiviral activity against Human cytomegalovirus AD169 assessed as reduction in virus-induced cytopathogenicity by microscopic analysis; assay type: functional, organism-based; conditions: Human betaherpesvirus 5, strain AD169
Human alphaherpesvirus 3 [9] = experiment: Antiviral activity against thymidine kinase deficient Varicella-zoster virus 07-1 infected in HEL cells assessed as reduction in virus plaque formation; assay type: functional, organism-based; conditions: Human alphaherpesvirus 3, 07-1, HEL

Structure (SMILES) | IC50 [1] [µM] | IC50 (CAPAN-1) [µM] | IC50 [2] [µM] | IC50 (Z-138) [µM] | IC50 (HL-60) [µM] | IC50 (K562) [µM] | IC50 (TERT-RPE1) [µM] | IC50 (NCI-H460) [µM] | MCC at up to 200 µM [3] [µM] | EC50 (Human alphaherpesvirus 2) [µM] | EC50 (Human alphaherpesvirus 1 [4]) [µM] | EC50 (Human alphaherpesvirus 1 [5]) [µM] | EC50 (Human alphaherpesvirus 3 [6]) [µM] | EC50 (Human betaherpesvirus 5 [7]) [µM] | EC50 (Human betaherpesvirus 5 [8]) [µM] | EC50 (Human alphaherpesvirus 3 [9]) [µM]
COc1cc([C@@H]2c3cc4c(cc3[C@@H](O[C@@H]3O[C@@H]5CO[C@@H](C)O[C@H]5[C@H](O)[C@H]3O)[C@H]3COC(=O)[C@H]23)OCO4)cc(OC)c1O [ETOPOSIDE] | 0.06 | 0.15 | 0.04 | 1.06 | 0.03 | 0.54 | 0.23 | 1.35 | – | – | – | – | – | – | – | –
O=c1c2ncn(CCCCO)c2nc2[nH]c(-c3ccc(C(F)(F)F)cc3)cn12 | > 100 | 36.1 | 63.8 | > 100 | > 100 | > 100 | > 100 | 52.5 | > 100 | > 100 | > 100 | > 100 | – | – | – | –
O=c1c2ncn(CCCCO)c2nc2[nH]c(-c3ccc(Cl)cc3)cn12 | > 100 | 64.4 | > 100 | > 100 | > 100 | > 100 | > 100 | > 100 | > 100 | > 100 | > 100 | > 100 | – | – | – | –
O=c1c2ncn(CCC(CO)CO)c2nc2[nH]c(-c3ccc(O)cc3)cn12 | > 100 | > 100 | > 100 | > 100 | > 100 | > 100 | > 100 | > 100 | > 100 | 2.3 | > 100 | 7.6 | 9.6 | > 100 | > 100 | ≥ 74.5
O=c1c2ncn(CCC(CO)CO)c2nc2[nH]c(-c3ccc(C(F)(F)F)cc3)cn12 | 56.5 | 17.2 | 37.8 | 76.1 | 55.3 | > 100 | 51.5 | 12.5 | ≥ 100 | 31.7 | > 100 | 20 | 49.5 | 76.5 | 63.1 | 100
Cc1ccc(-c2cn3c(=O)c4ncn(CCCCO)c4nc3[nH]2)cc1 | > 100 | 78.9 | > 100 | > 100 | > 100 | > 100 | > 100 | > 100 | > 100 | > 100 | > 100 | > 100 | – | – | – | –
O=c1c2ncn(CCC(CO)CO)c2nc2[nH]c(-c3ccc(F)cc3)cn12 | > 100 | 82.8 | > 100 | > 100 | > 100 | > 100 | > 100 | > 100 | > 100 | 28 | 12 | 8.9 | > 100 | > 100 | > 100 | > 100
Nc1nc2c(ncn2COCCO)c(=O)[nH]1 [ACYCLOVIR] | – | – | – | – | – | – | – | – | > 250 | 0.9 | 100 | 0.9 | – | – | – | –
Nc1nc2c(ncn2COC(CO)CO)c(=O)[nH]1 [GANCICLOVIR] | – | – | – | – | – | – | – | – | > 250 | 0.4 | – | – | – | – | – | –
O=c1c2ncn(CCCCO)c2nc2[nH]c(-c3ccccc3)cn12 | > 100 | 69.1 | > 100 | > 100 | > 100 | > 100 | > 100 | > 100 | > 100 | > 100 | > 100 | > 100 | – | – | – | –
CC(=O)O[C@@]12CO[C@@H]1C[C@H](O)[C@@]1(C)C(=O)[C@H](O)C3=C(C)[C@@H](OC(=O)[C@H](O)[C@@H](NC(=O)OC(C)(C)C)c4ccccc4)C[C@@](O)([C@@H](OC(=O)c4ccccc4)[C@H]21)C3(C)C [DOCETAXEL ANHYDROUS] | 1.63 | 0.95 | 1.19 | 0.003 | 0.00194 | 0.003 | 25 | 0.89 | – | – | – | – | – | – | – | –
O=c1c2ncn(CCCCO)c2nc2[nH]c(-c3ccc(F)cc3)cn12 | > 100 | 56.1 | > 100 | > 100 | > 100 | > 100 | > 100 | 55.5 | > 100 | > 100 | > 100 | > 100 | – | – | – | –
